ChEMBL document CHEMBL4425120, “N1-Azinylsulfonyl-1H-indoles: 5-HT6 Receptor Antagonists with Procognitive and Antidepressant-Like Properties” (ACS Med Chem Lett, 2016)
Activity calls are given as the source filed them. The calls are words filed in the database; no cut-off is given here.

Key:
[1] = target: Adrenergic receptor alpha-1 (Rattus norvegicus) (UniProt P15823+P23944+P43140); experiment: Displacement of [3H]prazosin from rat cerebral cortex adrenergic alpha 1 receptor after 60 mins by scintillation counting
[2] = target: 5-hydroxytryptamine receptor 2B (Homo sapiens) (UniProt P41595); experiment: Agonist activity at human recombinant 5-HT2B receptor expressed in HEK-293 cells assessed as IP1 accumulation at 1 uM after 30 mins by HTRF assay; assay type: functional, cell-based
[3] = Mutagenicity in Salmonella typhimurium TA100 at 0.2 to 16 ug/ml after 48 hrs by Ames test; assay type: toxicity; conditions: salmonella enterica subsp. enterica serovar typhimurium
[4] = Intrinsic clearance in rat liver microsomes at 20 uM after 15 mins in presence of NADPH-regenerating system by UPLC/MS analysis; assay type: ADME, Microsome; conditions: read-out: CLH
[5] = Drug uptake in Wistar rat brain at 3 mg/kg, ip after 30 mins by LC-MS/MS analysis; assay type: ADME, organism-based; conditions: read-out: Drug uptake
Method in brief: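 Male Wistar rats received a single 3 mg/kg i.p. dose. Brain and plasma drug levels were measured at 15, 30 and 90 min after dosing. Brain level is expressed as ng/g tissue, alongside the brain-to-plasma concentration ratio.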

Rattus norvegicus [6] = experiment: Antidepressant activity in Sprague-Dawley rat assessed as increase in climbing time at 0.3 mg/kg, ip adminstered 60 mins prior to testing measured for 5 mins by forced swimming test; assay type: functional, organism-based
Method in brief: (§1)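 Modified forced swim test in rats with i.p. dosing. Immobility time and climbing time were scored. Data are mean ± SEM, n = 7–8 animals per group, compared against the vehicle-treated group.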

Rattus norvegicus [7] = experiment: Antianxietic activity in Wistar rat assessed as increase in number of shocks accepted at 0.1 to 1 mg/kg, ip measured for 5 mins by Vogel conflict drinking test; assay type: functional, organism-based
D(3) dopamine receptor = D(3) dopamine receptor (Homo sapiens, UniProt P35462); experiment: Displacement of [3H]-methyl-spiperone from human recombinant dopamine D3 receptor expressed in CHO cells after 60 mins by scintillation counting; assay type: cell-based
Rattus norvegicus [8] = experiment: Antianxietic activity in Wistar rat assessed as increase in number of licks accepted at 0.1 to 1 mg/kg, ip measured for 5 mins by Vogel conflict drinking test; assay type: functional, organism-based
[9] = target: Sodium-dependent serotonin transporter (Homo sapiens) (UniProt P31645); experiment: Displacement of [3H]imipramine from human recombinant SERT expressed in CHO cells after 60 mins by scintillation counting; assay type: cell-based
Cytochrome P450 3A4 = Cytochrome P450 3A4 (Homo sapiens, UniProt P08684); experiment: Inhibition of human CYP3A4 expressed in supersomes assessed as testosterone 6beta-hydroxylation after 15 mins by HPLC analysis; assay type: ADME
[10] = target: Muscarinic acetylcholine receptor M5 (Homo sapiens) (UniProt P08912); experiment: Displacement of [3H]4-DAMP from human recombinant muscarinic M5 receptor expressed in CHO cells after 60 mins by scintillation counting; assay type: cell-based
Rattus norvegicus [11] = experiment: Antidepressant activity in Sprague-Dawley rat assessed as increase in climbing time at 0.1 mg/kg, ip adminstered 60 mins prior to testing measured for 5 mins by forced swimming test; assay type: functional, organism-based; method in brief: as §1
Rattus norvegicus [12] = experiment: Antianxietic activity in Wistar rat assessed as increase in number of licks accepted at 0.3 to 3 mg/kg, ip measured for 5 mins by Vogel conflict drinking test; assay type: functional, organism-based
Rattus norvegicus [13] = experiment: Antianxietic activity in Wistar rat assessed as increase in number of shocks accepted at 0.3 to 3 mg/kg, ip measured for 5 mins by Vogel conflict drinking test; assay type: functional, organism-based
Rattus norvegicus [14] = experiment: Antidepressant activity in Sprague-Dawley rat assessed as reduction in immobility time at 0.1 mg/kg, ip adminstered 60 mins prior to testing measured for 5 mins by forced swimming test; assay type: functional, organism-based; method in brief: as §1

Chain of Cytochrome P450 3A4 (P08684 whole entry): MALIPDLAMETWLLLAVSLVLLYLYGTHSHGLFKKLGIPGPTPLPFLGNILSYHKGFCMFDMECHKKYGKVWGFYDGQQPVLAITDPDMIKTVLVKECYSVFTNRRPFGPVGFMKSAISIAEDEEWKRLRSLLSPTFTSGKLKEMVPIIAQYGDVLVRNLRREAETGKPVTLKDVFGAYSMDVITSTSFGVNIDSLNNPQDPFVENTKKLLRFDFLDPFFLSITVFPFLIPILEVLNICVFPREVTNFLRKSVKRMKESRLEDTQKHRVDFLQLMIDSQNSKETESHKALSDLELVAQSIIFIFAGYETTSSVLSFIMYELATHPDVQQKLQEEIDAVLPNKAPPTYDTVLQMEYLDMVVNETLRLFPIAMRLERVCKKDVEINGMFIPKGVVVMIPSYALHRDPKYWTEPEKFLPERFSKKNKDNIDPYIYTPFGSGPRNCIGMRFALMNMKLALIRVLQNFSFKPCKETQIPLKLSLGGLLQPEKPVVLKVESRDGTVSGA
Chain of 5-hydroxytryptamine receptor 2B (Homo sapiens) (P41595 whole entry): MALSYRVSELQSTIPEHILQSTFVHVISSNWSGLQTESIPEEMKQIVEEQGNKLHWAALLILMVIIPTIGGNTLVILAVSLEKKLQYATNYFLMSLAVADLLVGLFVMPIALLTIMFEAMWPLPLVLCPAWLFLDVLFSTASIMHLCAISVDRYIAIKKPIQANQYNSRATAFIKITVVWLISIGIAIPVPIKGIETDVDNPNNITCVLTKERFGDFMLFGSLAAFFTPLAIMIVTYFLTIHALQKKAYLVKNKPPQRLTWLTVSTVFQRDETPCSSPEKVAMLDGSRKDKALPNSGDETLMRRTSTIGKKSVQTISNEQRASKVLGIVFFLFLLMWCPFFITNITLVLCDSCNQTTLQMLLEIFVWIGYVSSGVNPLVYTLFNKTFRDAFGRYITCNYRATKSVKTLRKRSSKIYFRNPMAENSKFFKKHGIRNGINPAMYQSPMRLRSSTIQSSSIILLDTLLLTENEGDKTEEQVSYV
Chain of D(3) dopamine receptor (P35462 whole entry): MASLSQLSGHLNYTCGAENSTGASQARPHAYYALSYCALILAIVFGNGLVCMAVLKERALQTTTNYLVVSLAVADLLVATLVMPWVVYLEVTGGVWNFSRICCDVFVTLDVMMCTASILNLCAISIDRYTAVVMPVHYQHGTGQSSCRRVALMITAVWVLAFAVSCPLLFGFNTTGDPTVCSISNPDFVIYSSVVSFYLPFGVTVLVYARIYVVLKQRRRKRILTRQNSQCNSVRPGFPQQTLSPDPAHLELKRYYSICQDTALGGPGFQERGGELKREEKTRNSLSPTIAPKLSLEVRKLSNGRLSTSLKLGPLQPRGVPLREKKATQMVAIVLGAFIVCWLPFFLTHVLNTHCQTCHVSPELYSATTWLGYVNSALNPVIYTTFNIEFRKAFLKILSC
Chain of Sodium-dependent serotonin transporter (Homo sapiens) (P31645 whole entry, looked up): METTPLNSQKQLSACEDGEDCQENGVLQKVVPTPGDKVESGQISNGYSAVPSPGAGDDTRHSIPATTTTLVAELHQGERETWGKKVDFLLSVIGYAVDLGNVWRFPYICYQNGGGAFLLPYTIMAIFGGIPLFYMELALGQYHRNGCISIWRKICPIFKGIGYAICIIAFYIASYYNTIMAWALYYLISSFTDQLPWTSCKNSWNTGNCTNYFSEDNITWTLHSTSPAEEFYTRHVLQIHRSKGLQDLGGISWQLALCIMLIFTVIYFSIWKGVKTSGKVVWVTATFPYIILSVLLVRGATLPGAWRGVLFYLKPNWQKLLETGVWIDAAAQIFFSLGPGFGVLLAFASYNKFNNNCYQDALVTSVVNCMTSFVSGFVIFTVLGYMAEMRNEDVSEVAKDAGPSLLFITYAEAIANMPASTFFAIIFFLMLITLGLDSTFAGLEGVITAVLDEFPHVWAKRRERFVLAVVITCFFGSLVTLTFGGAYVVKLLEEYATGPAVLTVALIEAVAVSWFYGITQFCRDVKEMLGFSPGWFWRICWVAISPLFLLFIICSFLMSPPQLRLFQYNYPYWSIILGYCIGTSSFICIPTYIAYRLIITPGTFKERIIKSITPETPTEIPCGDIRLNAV
Chain of Muscarinic acetylcholine receptor M5 (Homo sapiens) (P08912 whole entry): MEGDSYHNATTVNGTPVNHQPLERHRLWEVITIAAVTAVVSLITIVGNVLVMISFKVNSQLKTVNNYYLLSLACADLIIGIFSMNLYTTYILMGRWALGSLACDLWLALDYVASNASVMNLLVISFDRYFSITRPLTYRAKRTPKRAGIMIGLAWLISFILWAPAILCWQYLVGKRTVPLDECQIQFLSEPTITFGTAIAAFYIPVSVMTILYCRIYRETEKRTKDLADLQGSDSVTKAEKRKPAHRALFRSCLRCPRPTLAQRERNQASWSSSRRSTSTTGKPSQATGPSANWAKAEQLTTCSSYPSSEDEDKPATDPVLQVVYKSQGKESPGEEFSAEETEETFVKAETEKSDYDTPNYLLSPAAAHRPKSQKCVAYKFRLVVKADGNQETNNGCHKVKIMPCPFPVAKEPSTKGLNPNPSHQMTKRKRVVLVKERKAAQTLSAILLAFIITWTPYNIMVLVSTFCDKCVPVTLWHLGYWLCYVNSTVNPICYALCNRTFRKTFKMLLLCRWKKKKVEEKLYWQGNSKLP

| Structure (SMILES) | inhibition [1] | Activity [2] | Activity [3] | microsomal CLint at 20 µM [4] | concentration at 0.5 h [5] | Activity (Rattus norvegicus [6]) | Activity (Rattus norvegicus [7]) | Ki (D(3) dopamine receptor) | Activity (Rattus norvegicus [8]) | inhibition [9] | IC50 (Cytochrome P450 3A4) | inhibition [10] | Activity (Rattus norvegicus [11]) | Activity (Rattus norvegicus [12]) | Activity (Rattus norvegicus [13]) | Activity (Rattus norvegicus [14]) |
| --- | --- | --- | --- | --- | --- | --- | --- | --- | --- | --- | --- | --- | --- | --- | --- | --- |
| COc1ccc2c(c1)c(C1=CCNCC1)cn2S(=O)(=O)c1ccc2cccnc2c1 | 41% | < 13% | Non-Toxic | 18 µL/min/mg | 21.9 ng/g | Active | inactive | 0.032 µM | inactive | 4% | 20 µM | – | – | – | – | – |
| COc1ccc2c(c1)c(C1=CCNCC1)cn2S(=O)(=O)c1cncc2ccccc12 | 40% | < 13% | Non-Toxic | 10 µL/min/mg | 18.6 ng/g | Active | – | 0.15 µM | – | 6% | 26 µM | 3% | Active | inactive | inactive | Active |
